In ChEMBL document CHEMBL4334491, “Discovery of Benzamidine- and 1-Aminoisoquinoline-Based Human MAS-Related G-Protein-Coupled Receptor X1 (MRGPRX1) Agonists” (J Med Chem, 2019):
Activity calls are given as the source filed them. The calls are words filed in the database; no cut-off is given here.

Experiments:
[1] = target: T1, Mas-related G-protein coupled receptor member X1 (Homo sapiens, UniProt Q96LB2); test: Agonist activity at human MrgprX1 expressed in HEK293 cells incubated for 2 mins by Fluo4AM dye based FLIPR assay relative to BAM8-22; type: cell-based
T1 sequence (Q96LB2 whole entry): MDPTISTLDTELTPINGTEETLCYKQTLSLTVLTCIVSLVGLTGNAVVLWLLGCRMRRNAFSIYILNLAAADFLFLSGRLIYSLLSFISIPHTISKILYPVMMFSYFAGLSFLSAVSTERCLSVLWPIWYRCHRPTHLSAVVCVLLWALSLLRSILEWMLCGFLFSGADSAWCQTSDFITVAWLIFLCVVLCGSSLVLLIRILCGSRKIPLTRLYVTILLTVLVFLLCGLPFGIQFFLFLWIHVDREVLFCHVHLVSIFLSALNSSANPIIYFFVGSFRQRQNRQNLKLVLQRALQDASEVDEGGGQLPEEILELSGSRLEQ
Summary of the method: (§1)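 HEK293 cells stably expressing human MrgprX1 were plated at 25,000/well and grown 2 days. They were loaded with 2 μM Fluo-4 AM plus 1% Trypan Red in HBSS for 50 min at 37°C, then equilibrated 10 min at room temperature. Serially diluted compounds in HBSS were added, with BAM8-22 as positive control. FLIPR imaging ran 2 min, read as max–min fluorescence. EC50 is mean ± SD of ≥4 experiments.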

[2] = target: T1, Mas-related G-protein coupled receptor member X1; test: Agonist activity at human MrgprX1 expressed in HEK293 cells incubated for 2 mins by Fluo4AM dye based FLIPR assay; type: cell-based; summary of the method: as §1
[3] = target: T1, Mas-related G-protein coupled receptor member X1; test: Agonist activity at human MrgprX1 expressed in HEK293 cells up to 100 uM incubated for 2 mins by Fluo4AM dye based FLIPR assay relative to BAM8-22; type: cell-based; summary of the method: as §1
[4] = target: T1, Mas-related G-protein coupled receptor member X1; test: Agonist activity at human MRGPRX1 in DRG neurons obtained from humanized MrgprX1 mouse assessed as inhibition of high-voltage-activated Ca2+ currents 5 uM at -80 mV holding potential; type: functional
Summary of the method: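 DRG neurons from 3–4-week-old MrgprX1 mice, enzyme-dissociated, cultured with NGF and GDNF and used at 20–40 h. Whole-cell patch clamp of MrgprA3-GFP neurons at 21–23 °C in NMDG-Cl/5 mM BaCl2 bath, pH 7.4. Holding −80 mV, step to −40 mV 20 ms, −60 mV 20 ms, then −10 mV 40 ms evoking HVA current. P/4 leak subtraction. Currents compared before/after bath application.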

[5] = target: T1, Mas-related G-protein coupled receptor member X1; test: Agonist activity at human MRGPRX1 in DRG neurons obtained from humanized MrgprX1 mouse assessed as inhibition of high-voltage-activated Ca2+ currents 10 uM at -80 mV holding potential; type: functional
Summary of the method: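 DRG neurons from 3–4-week-old humanized MrgprX1 mice were dispase/collagenase-dissociated, cultured with NGF and GDNF, and used after 20–40 h. Whole-cell patch clamp was done in Ba2+/NMDG extracellular solution, pH 7.4, at 21–23°C. Cells were held at −80 mV, stepped to −40 mV, then −60 mV, then −10 mV for 40 ms to evoke HVA currents. Compound was bath-applied; P/4 leak subtraction.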

[6] = target: Delta-type opioid receptor (Rattus norvegicus, UniProt P33533); test: Displacement of [3H]DADLE from delta opioid receptor in rat brain after 60 mins by liquid scintillation counting method; type: tissue-based
Chain of Delta-type opioid receptor (P33533 whole entry): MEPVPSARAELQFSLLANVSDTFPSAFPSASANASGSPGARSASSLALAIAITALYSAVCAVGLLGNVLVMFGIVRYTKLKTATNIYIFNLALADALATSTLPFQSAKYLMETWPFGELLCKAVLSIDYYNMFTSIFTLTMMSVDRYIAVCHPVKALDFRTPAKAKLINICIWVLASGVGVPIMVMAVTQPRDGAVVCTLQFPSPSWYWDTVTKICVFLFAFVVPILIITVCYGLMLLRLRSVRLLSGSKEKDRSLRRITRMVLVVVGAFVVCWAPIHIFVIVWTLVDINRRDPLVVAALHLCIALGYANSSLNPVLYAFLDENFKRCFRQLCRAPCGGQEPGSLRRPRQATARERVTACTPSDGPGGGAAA

Mu-type opioid receptor = Mu-type opioid receptor (Rattus norvegicus, UniProt P33535); test: Displacement of [3H]DAMGO from mu opioid receptor in rat brain after 60 mins by liquid scintillation counting method; type: tissue-based
Chain of Mu-type opioid receptor (P33535 whole entry): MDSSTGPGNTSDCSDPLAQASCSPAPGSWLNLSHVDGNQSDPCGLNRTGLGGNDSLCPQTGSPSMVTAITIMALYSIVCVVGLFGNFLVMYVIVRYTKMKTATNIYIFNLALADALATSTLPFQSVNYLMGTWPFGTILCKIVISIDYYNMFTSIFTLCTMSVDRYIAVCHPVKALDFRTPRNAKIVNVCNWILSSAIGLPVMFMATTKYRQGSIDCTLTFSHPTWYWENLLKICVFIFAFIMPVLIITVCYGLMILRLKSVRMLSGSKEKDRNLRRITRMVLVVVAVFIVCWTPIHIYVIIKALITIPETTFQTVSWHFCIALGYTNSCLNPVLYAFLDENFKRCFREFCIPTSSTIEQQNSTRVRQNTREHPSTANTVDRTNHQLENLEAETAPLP

[7] = target: Kappa-type opioid receptor (Rattus norvegicus, UniProt P34975); test: Displacement of [3H]U-69,593 from kappa opioid receptor in rat brain after 60 mins by liquid scintillation counting method; type: tissue-based
Chain of Kappa-type opioid receptor (P34975 whole entry): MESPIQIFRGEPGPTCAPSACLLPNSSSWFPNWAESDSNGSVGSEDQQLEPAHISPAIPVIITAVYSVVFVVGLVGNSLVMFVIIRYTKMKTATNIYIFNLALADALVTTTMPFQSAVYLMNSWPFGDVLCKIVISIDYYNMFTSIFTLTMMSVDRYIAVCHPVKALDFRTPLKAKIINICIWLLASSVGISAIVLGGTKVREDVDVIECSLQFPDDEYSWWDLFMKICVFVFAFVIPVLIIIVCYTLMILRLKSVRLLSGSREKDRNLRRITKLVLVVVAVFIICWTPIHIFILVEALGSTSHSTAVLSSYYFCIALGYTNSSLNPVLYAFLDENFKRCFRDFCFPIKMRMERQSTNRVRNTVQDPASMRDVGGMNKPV

[8] = Half life in mouse liver microsomes; type: ADME, Microsome
[9] = target: T2, Mas-related G-protein coupled receptor member X1 (Mus musculus) (UniProt Q8CIP3); test: Agonist activity at mouse MRGPRC11 expressed in KNRK cells at 40 uM by Fura2-AM dye based FLIPR assay; type: cell-based
T2 sequence (whole entry): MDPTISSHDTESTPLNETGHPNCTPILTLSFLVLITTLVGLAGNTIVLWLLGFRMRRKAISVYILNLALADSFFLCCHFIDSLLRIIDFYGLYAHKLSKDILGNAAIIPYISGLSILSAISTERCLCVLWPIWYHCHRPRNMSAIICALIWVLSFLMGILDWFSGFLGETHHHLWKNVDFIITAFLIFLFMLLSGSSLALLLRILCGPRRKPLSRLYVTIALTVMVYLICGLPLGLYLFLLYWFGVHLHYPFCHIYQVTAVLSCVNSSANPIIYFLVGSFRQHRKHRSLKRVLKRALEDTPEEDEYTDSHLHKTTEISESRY

[10] = Selectivity index, ratio of Ki for displacement of [3H]DADLE from delta opioid receptor in rat brain after 60 mins by liquid scintillation counting method to EC50 for agonist activity at human MrgprX1 expressed in HEK293 cells incubated for 2 mins by Fluo4AM dye based FLIPR assay; type: cell-based
[11] = Selectivity index, ratio of Ki for displacement of [3H]DAMGO from mu opioid receptor in rat brain after 60 mins by liquid scintillation counting method to EC50 for agonist activity at human MrgprX1 expressed in HEK293 cells incubated for 2 mins by Fluo4AM dye based FLIPR assay; type: cell-based
[12] = Selectivity index, ratio of Ki for [3H]U-69,593 from kappa opioid receptor in rat brain after 60 mins by liquid scintillation counting method to EC50 for agonist activity at human MrgprX1 expressed in HEK293 cells incubated for 2 mins by Fluo4AM dye based FLIPR assay; type: cell-based
[13] = AUC in CD1 mouse plasma at 10 mg/kg, iv administered as single dose by LC-MS/MS analysis; type: ADME, organism-based; details: in vivo
Summary of the method: (§2)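 Male CD1 mice (25–30 g) received a single 10 mg/kg iv dose, n=3 per time point, and were killed by CO2 at set times. Plasma came from cardiac-puncture blood spun at 3,000 g for 15 min. Spinal cords were flash frozen. Samples were extracted in acetonitrile with losartan internal standard and quantified by LC/MS/MS. Calibration covered 0.01–10 nmol/mL, built with 1/x-weighted linear regression in naive matrix.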

[14] = AUC in CD1 mouse spinal cord at 10 mg/kg, iv administered as single dose by LC-MS/MS analysis; type: ADME, organism-based; details: in vivo; summary of the method: as §2
[15] = Ratio of AUC in spinal cord to AUC in plasma of CD1 mouse at 10 mg/kg, iv administered as single dose by LC-MS/MS analysis; type: ADME, organism-based; summary of the method: as §2
[16] = Half life in CD1 mouse at 10 mg/kg, iv administered as single dose by LC-MS/MS analysis; type: ADME, organism-based; details: in vivo; summary of the method: as §2

Row | Compound | Emax [1] | EC50 [2] | also measured
1 | CCCCS(=O)(=O)Nc1ccccc1Oc1ccc(C(=N)N)cc1 | > 95% | 300 nM | 
2 | COc1cc(CNc2ccc(C(=N)N)cc2)ccc1OCc1ccsc1 | > 95% | 290 nM | 
3 | COc1cc(CNc2cccc(C(=N)N)c2)ccc1OCc1ccccc1 | > 95% | 3300 nM | 
4 | COc1ccccc1S(=O)(=O)Nc1ccc(C)cc1Oc1ccc2sc(N)nc2c1 |  | > 100000 nM | Activity [3]: inactive
5 | H-VGRPEWWMDYQKRYG-OH |  |  | inhibition [4]: Active
6 | COc1ccccc1S(=O)(=O)Nc1ccc(C)cc1Oc1cccc(C(=N)N)c1 | > 95% | 3600 nM | 
7 | Cc1ccc(NS(=O)(=O)c2ccccc2OC(F)(F)F)c(Oc2ccc(C(=N)N)cc2)c1 | > 95% | 150 nM | 
8 | COc1cc(CNc2ccccc2C(=N)N)ccc1OCc1ccccc1 |  | > 100000 nM | Activity [3]: inactive; inhibition [5]: inactive
9 | Cc1ccc(NS(=O)(=O)c2ccc(F)cc2)c(Oc2ccc(C(=N)N)cc2)c1 | > 95% | 2100 nM | 
10 | COc1ccccc1S(=O)(=O)Nc1ccc(C)cc1Oc1ccc(C(=N)N)cc1 | > 95% | 100 nM | Ki [6]: 220 nM; Ki (Mu-type opioid receptor): 72.7 nM; Ki [7]: 1.43 µM
11 | CCCCS(=O)(=O)Nc1cc(C)ccc1Oc1ccc(C(=N)N)cc1 | > 95% | 920 nM | 
12 | COc1cc(CNc2ccc3c(N)nccc3c2)ccc1OCc1ccccc1 | > 95% | 3700 nM | 
13 | COc1ccccc1S(=O)(=O)Nc1ccc(C)cc1Oc1ccccc1C(=N)N | > 95% | 23000 nM | 
14 | COc1cc(CNc2ccc(C(=N)N)cc2)ccc1OCc1ccc(-n2cccc2)cc1 | > 95% | 680 nM | 
15 | Cc1ccc(S(=O)(=O)Nc2ccc(C)cc2Oc2ccc(C(=N)N)cc2)cc1 | > 95% | 160 nM | 
16 | COc1cc(CNc2ccc(C(=N)N)cc2)ccc1OCc1ccccc1 | > 95% | 510 nM | inhibition [5]: Active
17 | N=C(N)c1ccc(NCc2ccc(OCc3ccccc3)cc2)cc1 | > 95% | 5200 nM | 
18 | COc1cc(CNc2ccc(C(=N)N)cc2)ccc1OCCC(C)C | > 95% | 1900 nM | 
19 | COc1cc(CNc2ccc(C(=N)N)cc2)ccc1OCc1cccnc1 | > 95% | 5200 nM | 
20 | COc1ccccc1S(=O)(=O)Nc1ccc(C)cc1Oc1ccc2c(N)nccc2c1 | > 95% | 50 nM | half-life [8]: < 15 min; Activity [9]: inactive; Ki [6]: 2470 nM; Ki (Mu-type opioid receptor): 3730 nM; Ki [7]: 12.1 µM; Ratio [10]: 50; Ratio [11]: 75; Ratio [12]: 242; AUC [13]: 0.9 nmol·h/mL; AUC [14]: 5.66 nmol·h/g; Kp [15]: 6.3; half-life [16]: 19.8 min
21 | CCCCS(=O)(=O)Nc1ccc(C)cc1Oc1ccc(C(=N)N)cc1 | > 95% | 2200 nM | 
